ChEMBL document CHEMBL5705899 (Biochem J, 2014)
Calls of active or inactive are those of the source. The rule behind the calls is not given here.

Columns and labels:
[1] = target: Death-associated protein kinase 1 (Homo sapiens) (UniProt P53355); test: Inhibition of human DAPK1 at 1 uM using RBER-GSK3 as substrate in presence of 33P-ATP by ProQinase assay
[2] = target: Discoidin domain-containing receptor 2 (Homo sapiens) (UniProt Q16832); test: Inhibition of human DDR2 at 1 uM using poly(Ala,Glu,Lys,Tyr) as substrate in presence of 33P-ATP by ProQinase assay
[3] = system: U2OS; test: Inhibition of PI3K in human U2OS cells expressing FLAG-tagged SGK3 assessed as reduction in NDRG1 phosphorylation at T346 residues at 0.01 to 1 uM 1 hr by immunoblot analysis; assay type: cell-based; conditions: dose 0.01-1 µM
How it was run: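 Flp-In T-REx U2OS cells were grown in McCoy medium with 10% FBS. Expression of C-terminally FLAG-tagged full-length SGK3 was induced with 0.01 mg/ml doxycycline for 24 h. Cells were treated with inhibitor for 1 h and lysed in phosphatase-inhibitor buffer. Lysates were cleared at 16000 g for 10 min at 4°C, protein was measured by Bradford, and phosphorylation was read by immunoblot with ECL detection.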

[4] = target: CDK1/Cyclin E (Homo sapiens) (UniProt P06493+P24864); test: Inhibition of human CDK1/Cyclin E1at 1 uM using RBER-CHKtide as substrate in presence of 33P-ATP by ProQinase assay; assay type: protein-complex assay
[5] = target: Mitogen-activated protein kinase 15 (Homo sapiens) (UniProt Q8TD08); test: (§1) Inhibition of recombinant human N-terminal His6-tagged ERK8 (2 to 544 residues) expressed in baculovirus infected Sf21 cells assessed as remaining activity at 1 uM using MBP as substrate incubated for 30 mins in presence of [gamma-33P]ATP by filter binding method relative to control
[6] = target: Fibroblast growth factor receptor 1 (Homo sapiens) (UniProt P11362); test: Inhibition of human FGFR1 at 1 uM using polyEy as substrate in presence of 33P-ATP by ProQinase assay
[7] = target: Tyrosine-protein kinase ABL1 (Homo sapiens) (UniProt P00519); test: Inhibition of human ABL1 at 1 uM using poly(Ala,Glu,Lys,Tyr) as substrate in presence of 33P-ATP by ProQinase assay
[8] = target: Cyclin-dependent kinase 5/CDK5 activator 1 (Homo sapiens) (UniProt Q00535+Q15078); test: Inhibition of human CDK5/p25NCK at 1 uM using RBER-CHKtide as substrate in presence of 33P-ATP by ProQinase assay; assay type: protein-complex assay
[9] = target: Serine/threonine-protein kinase PAK 6 (Homo sapiens) (UniProt Q9NQU5); test: Inhibition of recombinant human N-terminal GST-tagged PAK6 (2 to 681 residues) expressed in Escherichia coli assessed as remaining activity at 1 uM using RRRLSFAEPG as substrate incubated for 30 mins in presence of [gamma-33P]ATP by filter binding method relative to control
[10] = target: PI3-kinase p110-alpha/p85-alpha (Homo sapiens, UniProt P42336); test: Inhibition of human PIK3CA/PIK3R1 using PIP2/PS as substrate by ADP-Glo assay; assay type: protein-complex assay
[11] = target: Ephrin type-A receptor 2 (Homo sapiens) (UniProt P29317); test: Inhibition of recombinant human N-terminal GST-tagged EPHA2 (591 to 976 residues) expressed in Escherichia coli assessed as remaining activity at 1 uM using Poly (Glu,Tyr) as substrate incubated for 30 mins in presence of [gamma-33P]ATP by filter binding method relative to control
[12] = target: Receptor tyrosine-protein kinase erbB-2 (Homo sapiens) (UniProt P04626); test: Inhibition of human ERBB2 at 1 uM using polyEY as substrate in presence of 33P-ATP by ProQinase assay
[13] = target: Dual specificity protein kinase TTK (Homo sapiens) (UniProt P33981); test: Inhibition of recombinant human N-terminal His6-tagged TTK (1 to 857 residues) expressed in baculovirus infected Sf21 cells assessed as remaining activity at 1 uM using RSRSRSRSRSRSRSR as substrate incubated for 30 mins in presence of [gamma-33P]ATP by filter binding method relative to control
[14] = target: MAP/microtubule affinity-regulating kinase 4 (Homo sapiens) (UniProt Q96L34); test: Inhibition of human MARK4 at 1 uM using RBER-CHKtide as substrate in presence of 33P-ATP by ProQinase assay
[15] = target: Ephrin type-A receptor 2 (Homo sapiens) (UniProt P29317); test: Inhibition of human EPHA2 at 1 uM using polyEy as substrate in presence of 33P-ATP by ProQinase assay
[16] = target: SRSF protein kinase 2 (Homo sapiens) (UniProt P78362); test: Inhibition of human SRPK2 at 1 uM using MBP as substrate in presence of 33P-ATP by ProQinase assay
[17] = target: Activin receptor type-1-like (Homo sapiens) (UniProt P37023); test: Inhibition of human ACVRL1 at 1 uM using casein as substrate in presence of 33P-ATP by ProQinase assay
[18] = target: NUAK family SNF1-like kinase 2 (Homo sapiens) (UniProt Q9H093); test: Inhibition of human SNARK at 1 uM using histone H2B as substrate in presence of 33P-ATP by ProQinase assay
[19] = target: BDNF/NT-3 growth factors receptor (Homo sapiens) (UniProt Q16620); test: Inhibition of human TRKB at 1 uM using polyEY as substrate in presence of 33P-ATP by ProQinase assay
[20] = target: CDK2/Cyclin A2 (Homo sapiens) (UniProt P24941+P20248); test: Inhibition of human CDK2/CycA2 at 1 uM using RBER-CHKtide as substrate in presence of 33P-ATP by ProQinase assay; assay type: protein-complex assay
[21] = target: Bone morphogenetic protein receptor type-1A (Homo sapiens) (UniProt P36894); test: Inhibition of human BMPR1A at 1 uM using casein as substrate in presence of 33P-ATP by ProQinase assay
[22] = target: Receptor-interacting serine/threonine-protein kinase 2 (Homo sapiens) (UniProt O43353); test: Inhibition of recombinant human N-terminal GST-tagged RIPK2 (2 to 311 residues) expressed in baculovirus infected Sf21 cells assessed as remaining activity at 1 uM using MBP as substrate incubated for 30 mins in presence of [gamma-33P]ATP by filter binding method relative to control
[23] = target: Serine/threonine-protein kinase MARK1 (Homo sapiens) (UniProt Q9P0L2); test: as §1, with “MARK1” for “ERK8”, “795” for “544”, “KKKVSRSGLYRSPSMPENLNRPR” for “MBP”
[24] = target: Serine/threonine-protein kinase PAK 3 (Homo sapiens) (UniProt O75914); test: Inhibition of human PAK3 at 1 uM using bio-4xCHKT as substrate in presence of 33P-ATP by ProQinase assay

Ephrin type-A receptor 2 (Homo sapiens), sequence (P29317 whole entry, the tested form may be a part): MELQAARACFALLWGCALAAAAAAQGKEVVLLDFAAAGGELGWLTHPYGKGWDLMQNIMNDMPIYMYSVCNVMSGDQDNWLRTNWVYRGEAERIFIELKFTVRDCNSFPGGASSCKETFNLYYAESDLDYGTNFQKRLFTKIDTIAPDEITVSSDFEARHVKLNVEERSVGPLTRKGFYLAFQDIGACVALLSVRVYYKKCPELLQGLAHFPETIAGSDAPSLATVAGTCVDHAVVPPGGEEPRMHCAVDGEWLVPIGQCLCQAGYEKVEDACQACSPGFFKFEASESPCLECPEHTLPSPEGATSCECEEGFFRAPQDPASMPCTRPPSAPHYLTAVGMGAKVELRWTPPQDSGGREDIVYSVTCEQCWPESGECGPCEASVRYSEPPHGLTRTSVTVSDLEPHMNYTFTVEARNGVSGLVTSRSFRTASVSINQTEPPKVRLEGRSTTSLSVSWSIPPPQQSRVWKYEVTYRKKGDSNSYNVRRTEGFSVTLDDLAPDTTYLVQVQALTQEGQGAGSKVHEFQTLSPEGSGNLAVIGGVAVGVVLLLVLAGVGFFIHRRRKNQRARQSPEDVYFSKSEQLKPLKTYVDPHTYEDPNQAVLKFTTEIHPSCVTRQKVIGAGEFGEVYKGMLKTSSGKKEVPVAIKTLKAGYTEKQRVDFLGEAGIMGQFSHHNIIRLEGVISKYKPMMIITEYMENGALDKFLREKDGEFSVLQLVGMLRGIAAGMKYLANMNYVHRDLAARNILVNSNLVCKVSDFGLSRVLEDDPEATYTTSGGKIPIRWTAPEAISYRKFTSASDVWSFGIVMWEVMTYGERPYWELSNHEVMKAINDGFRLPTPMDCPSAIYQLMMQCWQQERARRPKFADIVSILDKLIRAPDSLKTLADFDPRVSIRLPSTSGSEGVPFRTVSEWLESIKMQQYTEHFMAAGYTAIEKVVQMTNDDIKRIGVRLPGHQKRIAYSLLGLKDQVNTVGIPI
PI3-kinase p110-alpha/p85-alpha, sequence (P27986 whole entry, the tested form may be a part): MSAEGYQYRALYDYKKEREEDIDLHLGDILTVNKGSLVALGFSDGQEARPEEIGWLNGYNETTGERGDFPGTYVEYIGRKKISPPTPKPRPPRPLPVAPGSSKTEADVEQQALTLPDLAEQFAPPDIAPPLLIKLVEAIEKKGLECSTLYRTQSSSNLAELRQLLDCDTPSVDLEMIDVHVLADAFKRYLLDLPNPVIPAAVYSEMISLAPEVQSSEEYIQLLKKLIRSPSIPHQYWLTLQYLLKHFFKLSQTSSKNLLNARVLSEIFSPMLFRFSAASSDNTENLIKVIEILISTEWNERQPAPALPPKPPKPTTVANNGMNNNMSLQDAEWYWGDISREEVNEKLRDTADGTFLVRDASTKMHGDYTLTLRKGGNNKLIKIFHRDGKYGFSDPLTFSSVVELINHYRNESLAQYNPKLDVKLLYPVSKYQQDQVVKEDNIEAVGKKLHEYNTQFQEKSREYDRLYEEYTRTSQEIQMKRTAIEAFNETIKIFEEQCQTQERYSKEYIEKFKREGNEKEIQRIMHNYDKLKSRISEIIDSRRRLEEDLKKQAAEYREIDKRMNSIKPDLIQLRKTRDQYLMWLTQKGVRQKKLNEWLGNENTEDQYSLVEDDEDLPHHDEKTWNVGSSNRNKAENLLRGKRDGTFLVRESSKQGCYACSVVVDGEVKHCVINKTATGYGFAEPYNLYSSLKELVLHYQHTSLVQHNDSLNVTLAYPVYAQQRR
PI3-kinase p110-alpha/p85-alpha, sequence (P42336 whole entry, the tested form may be a part): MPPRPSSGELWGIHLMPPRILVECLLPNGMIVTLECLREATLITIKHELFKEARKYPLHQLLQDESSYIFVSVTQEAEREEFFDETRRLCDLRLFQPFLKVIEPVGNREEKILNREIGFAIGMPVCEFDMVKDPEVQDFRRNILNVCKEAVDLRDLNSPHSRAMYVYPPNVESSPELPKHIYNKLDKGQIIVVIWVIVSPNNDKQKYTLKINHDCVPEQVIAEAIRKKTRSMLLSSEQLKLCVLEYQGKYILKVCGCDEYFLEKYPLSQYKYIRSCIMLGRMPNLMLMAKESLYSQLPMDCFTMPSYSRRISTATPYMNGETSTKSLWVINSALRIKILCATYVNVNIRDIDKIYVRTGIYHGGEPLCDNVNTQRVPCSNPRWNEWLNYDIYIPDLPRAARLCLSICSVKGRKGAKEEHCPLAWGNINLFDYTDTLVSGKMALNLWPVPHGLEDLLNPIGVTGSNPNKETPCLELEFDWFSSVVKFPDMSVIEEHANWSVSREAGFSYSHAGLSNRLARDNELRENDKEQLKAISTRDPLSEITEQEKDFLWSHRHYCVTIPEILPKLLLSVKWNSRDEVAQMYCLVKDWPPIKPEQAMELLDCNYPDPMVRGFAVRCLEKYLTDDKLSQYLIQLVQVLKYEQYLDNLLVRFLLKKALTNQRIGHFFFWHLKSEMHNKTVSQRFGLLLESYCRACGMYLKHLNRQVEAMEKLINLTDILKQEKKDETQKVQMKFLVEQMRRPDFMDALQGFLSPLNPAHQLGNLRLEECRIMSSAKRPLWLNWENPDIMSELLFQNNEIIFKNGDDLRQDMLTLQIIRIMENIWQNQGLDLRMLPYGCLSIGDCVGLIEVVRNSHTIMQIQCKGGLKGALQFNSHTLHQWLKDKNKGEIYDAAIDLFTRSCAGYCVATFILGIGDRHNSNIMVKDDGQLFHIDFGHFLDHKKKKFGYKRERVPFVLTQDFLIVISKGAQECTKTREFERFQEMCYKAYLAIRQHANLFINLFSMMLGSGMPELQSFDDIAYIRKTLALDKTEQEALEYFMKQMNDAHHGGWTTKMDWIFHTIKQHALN
Serine/threonine-protein kinase PAK 6 (Homo sapiens), sequence (Q9NQU5 whole entry, looked up, the tested form may be a part): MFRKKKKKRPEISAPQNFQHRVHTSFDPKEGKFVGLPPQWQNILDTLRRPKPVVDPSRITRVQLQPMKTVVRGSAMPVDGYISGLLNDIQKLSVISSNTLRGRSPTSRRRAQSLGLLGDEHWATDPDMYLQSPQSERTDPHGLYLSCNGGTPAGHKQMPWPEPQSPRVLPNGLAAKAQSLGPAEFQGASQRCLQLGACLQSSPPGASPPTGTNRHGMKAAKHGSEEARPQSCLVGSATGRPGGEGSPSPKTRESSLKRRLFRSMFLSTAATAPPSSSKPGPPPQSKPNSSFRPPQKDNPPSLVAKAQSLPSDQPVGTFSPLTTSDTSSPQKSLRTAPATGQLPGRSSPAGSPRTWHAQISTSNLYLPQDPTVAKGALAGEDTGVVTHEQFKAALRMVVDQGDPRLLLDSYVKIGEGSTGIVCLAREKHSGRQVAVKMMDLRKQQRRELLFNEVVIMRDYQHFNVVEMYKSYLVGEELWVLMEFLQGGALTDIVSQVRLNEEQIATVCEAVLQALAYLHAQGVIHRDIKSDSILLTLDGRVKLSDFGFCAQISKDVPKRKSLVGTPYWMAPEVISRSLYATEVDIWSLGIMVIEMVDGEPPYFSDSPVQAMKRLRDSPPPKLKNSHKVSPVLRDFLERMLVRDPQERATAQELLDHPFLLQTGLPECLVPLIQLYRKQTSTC
NUAK family SNF1-like kinase 2 (Homo sapiens), sequence (Q9H093 whole entry): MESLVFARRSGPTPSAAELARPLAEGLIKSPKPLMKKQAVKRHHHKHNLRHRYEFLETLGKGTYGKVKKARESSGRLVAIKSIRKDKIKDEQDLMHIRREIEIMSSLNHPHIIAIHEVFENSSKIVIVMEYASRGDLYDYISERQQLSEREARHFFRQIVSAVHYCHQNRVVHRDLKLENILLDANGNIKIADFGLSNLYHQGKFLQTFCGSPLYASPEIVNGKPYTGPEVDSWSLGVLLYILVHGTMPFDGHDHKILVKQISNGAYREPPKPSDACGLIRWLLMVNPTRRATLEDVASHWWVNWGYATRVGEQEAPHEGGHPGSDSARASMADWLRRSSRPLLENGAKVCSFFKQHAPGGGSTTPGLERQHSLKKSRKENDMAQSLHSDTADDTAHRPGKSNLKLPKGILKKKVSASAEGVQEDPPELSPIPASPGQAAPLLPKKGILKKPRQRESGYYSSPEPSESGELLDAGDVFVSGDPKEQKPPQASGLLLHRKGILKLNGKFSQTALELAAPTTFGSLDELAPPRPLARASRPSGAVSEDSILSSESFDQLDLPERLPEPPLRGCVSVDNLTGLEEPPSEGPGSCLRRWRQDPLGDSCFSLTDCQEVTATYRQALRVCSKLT
Discoidin domain-containing receptor 2 (Homo sapiens), sequence (Q16832 whole entry, the tested form may be a part): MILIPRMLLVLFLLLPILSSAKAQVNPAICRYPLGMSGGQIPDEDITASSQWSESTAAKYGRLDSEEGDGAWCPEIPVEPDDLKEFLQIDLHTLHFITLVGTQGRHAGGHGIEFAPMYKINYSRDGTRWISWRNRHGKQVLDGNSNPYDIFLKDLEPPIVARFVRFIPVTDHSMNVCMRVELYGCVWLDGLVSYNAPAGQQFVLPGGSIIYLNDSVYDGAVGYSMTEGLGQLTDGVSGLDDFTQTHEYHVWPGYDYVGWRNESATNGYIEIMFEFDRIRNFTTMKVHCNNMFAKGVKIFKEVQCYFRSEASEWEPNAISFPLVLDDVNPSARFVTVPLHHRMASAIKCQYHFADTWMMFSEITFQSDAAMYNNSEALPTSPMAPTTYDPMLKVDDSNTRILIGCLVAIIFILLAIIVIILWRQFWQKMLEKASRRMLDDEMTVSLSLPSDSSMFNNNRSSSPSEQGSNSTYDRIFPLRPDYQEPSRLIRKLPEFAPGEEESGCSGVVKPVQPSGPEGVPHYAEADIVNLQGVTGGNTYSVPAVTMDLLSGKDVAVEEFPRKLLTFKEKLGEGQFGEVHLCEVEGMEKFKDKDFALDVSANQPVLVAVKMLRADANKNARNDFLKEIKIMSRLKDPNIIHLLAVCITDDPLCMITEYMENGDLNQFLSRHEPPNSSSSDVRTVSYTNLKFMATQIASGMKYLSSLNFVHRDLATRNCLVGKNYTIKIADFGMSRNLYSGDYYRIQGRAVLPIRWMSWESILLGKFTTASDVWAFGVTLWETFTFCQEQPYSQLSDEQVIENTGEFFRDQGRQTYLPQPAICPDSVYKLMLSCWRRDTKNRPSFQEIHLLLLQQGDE

In the case of `CC(C)(O)CNc1ncc(-c2ccnc(Nc3ccnc(Cl)c3)n2)c(CC2CC2)n1`, the inhibition [1] is reported as “inactive”, the inhibition [2] is reported as “inactive” and the inhibition [3] is reported as “Active”. For the same compound, the inhibition [4] was “inactive”, the Activity [5] was 36% and the inhibition [6] was “inactive”. For the same compound, the inhibition [7] was “inactive”, the inhibition [8] was “inactive” and the Activity [9] was 97%. The IC50 [10] was > 10 µM, the Activity [11] was 101% and the inhibition [12] was “inactive”. For the same compound, the Activity [13] was 108%, the inhibition [14] was “inactive” and the inhibition [15] was “inactive”. For the same compound, the inhibition [16] was “inactive”, the inhibition [17] was “inactive” and the inhibition [18] was “inactive”. The inhibition [19] was “inactive”, the inhibition [20] was “inactive” and the inhibition [21] was “inactive”. For the same compound, the Activity [22] was 79%, the Activity [23] was 114% and the inhibition [24] was “inactive”.
